Assays:
[1] = (§1) Metabolic stability assessed as half life in mouse liver microsomes; format: ADME, Microsome; settings: liver microsomes
Method in brief: (§2)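 Compound incubated with mouse liver microsomes. Half-time is for the loss of parent compound, in minutes.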

[2] = system: Plasmodium falciparum; assay: Antimalarial activity against Plasmodium falciparum; format: functional; settings: read-out: ED50
Method in brief: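 P. falciparum parasites (chloroquine-sensitive strain 3D7 and chloroquine-resistant strain K1) were grown in red blood cell cultures with compound. ED50 is the concentration giving 50% inhibition of parasite growth, in nM.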

[3] = system: Plasmodium falciparum; assay: Antimalarial activity against chloroquine-sensitive Plasmodium falciparum 3D7 in human red blood cells after 48 hrs; format: functional; settings: 3D7, 48 h, read-out: ED50 (the source's name)
Method in brief: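 P. falciparum strain 3D7 (chloroquine-sensitive) grown in red blood cell cultures. ED50 was taken as the compound concentration that inhibits parasite growth by 50%.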

[4] = system: Plasmodium falciparum; assay: Inhibition of Plasmodium falciparum protein farnesyltransferase at 50 nM
[5] = system: Plasmodium falciparum; assay: Inhibition of Plasmodium falciparum protein farnesyltransferase at 5 nM
[6] = system: Plasmodium falciparum; assay: Inhibition of Plasmodium falciparum protein farnesyltransferase at 0.5 nM
[7] = system: Plasmodium falciparum; assay: Inhibition of Plasmodium falciparum protein farnesyltransferase at 500 nM
[8] = system: Plasmodium falciparum; assay: Antimalarial activity against chloroquine-resistant Plasmodium falciparum K1 in human red blood cells after 48 hrs; format: functional; settings: K1, 48 h, read-out: ED50 (the source's name)
Method in brief: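 Parasites grown in red blood cell cultures; ED50 is the concentration that inhibits parasite growth by 50%.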

[9] = species: Rattus norvegicus; assay: Inhibition of rat protein geranylgeranyltransferase 1 at 1 uM
Method in brief: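 Run like the rat PFT assay, but with rat PGGT-I (5 ng), H-Ras-CVLL peptide as substrate, and [3H]geranylgeranyl pyrophosphate as donor. Read-out is percent inhibition at a single inhibitor concentration.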

[10] = species: Rattus norvegicus; assay: Inhibition of rat protein farnesyltransferase at 50 nM
[11] = species: Rattus norvegicus; assay: Inhibition of rat protein farnesyltransferase at 5 nM
[12] = species: Rattus norvegicus; assay: Inhibition of rat protein farnesyltransferase at 0.5 nM
[13] = species: Rattus norvegicus; assay: Inhibition of rat protein farnesyltransferase at 500 nM
[14] = species: Rattus norvegicus; assay: Inhibition of rat protein farnesyltransferase at 5000 nM
[15] = system: Liver; assay: as §1; format: ADME, Microsome; settings: microsomes; method in brief: as §2

Row | EC50 [2] | t1/2 [15] | Structure (SMILES) | half-life [1] | EC50 [3] | inhibition [4] | inhibition [5] | inhibition [6] | inhibition [7] | EC50 [8] | inhibition [9] | inhibition [10] | inhibition [11] | inhibition [12] | inhibition [13] | inhibition [14]
1 | 320 nM |  | COC(=O)N1CCC(CN(C2Cc3cc(C#N)ccc3N(Cc3cncn3C)C2)S(=O)(=O)c2ccccn2)CC1 (configuration not stated) | 5.4 min |  |  |  |  |  |  |  |  |  |  |  | 
2 |  |  | COC(=O)N1CCC(CN(C2Cc3cc(C#N)cnc3N(Cc3cncn3C)C2=O)S(=O)(=O)c2ccccn2)CC1 (configuration not stated) |  | 320 nM | 88% | 16% | 0% | 97% | 310 nM |  |  |  |  |  | 
3 |  |  | Cn1cncc1CN1C(=O)C(N(Cc2ccc(S(C)(=O)=O)cc2)S(=O)(=O)c2ccccn2)Cc2cc(C#N)cnc21 (configuration not stated) | 15 min | 3100 nM | 48% | 3% | 0% | 91% | > 5000 nM |  |  |  |  |  | 
4 |  |  | Cn1cnc(S(=O)(=O)NC2Cc3cc(C#N)cnc3N(Cc3cncn3C)C2=O)c1 (configuration not stated) |  | > 5000 nM | 66% | 32% | 15% | 94% | > 5000 nM | 0% | 1% | 0% | 0% | 0% | 39%
5 |  | 15.6 min | Cn1cnc(S(=O)(=O)N(Cc2ccc(S(C)(=O)=O)cc2)C2Cc3cc(C#N)ccc3N(Cc3cncn3C)C2)c1 (configuration not stated) |  |  |  |  |  |  |  |  |  |  |  |  | 
6 |  |  | Cn1cnc(S(=O)(=O)N(Cc2ccc(S(C)(=O)=O)cc2)C2Cc3cc(C#N)cnc3N(Cc3cncn3C)C2=O)c1 (configuration not stated) | 52 min | 420 nM | 98% | 80% | 27% | 99% | 300 nM | 0% | 0% | 0% | 0% | 9% | 47%
7 |  |  | COC(=O)N1CCC(CN(C2Cc3cc(C#N)cnc3N(Cc3cncn3C)C2=O)S(=O)(=O)c2cn(C)cn2)CC1 (configuration not stated) | > 120 min | 350 nM | 95% | 71% | 33% | 98% | 175 nM | 5% | 28% | 7% | 0% | 71% | 85%
8 |  |  | Cn1cnc(S(=O)(=O)NC2Cc3cc(Br)cnc3N(Cc3cncn3C)C2=O)c1 (configuration not stated) |  | > 5000 nM | 28% | 0% | 0% | 74% | > 5000 nM | 16% | 8% | 5% | 0% | 8% | 51%
9 |  |  | COC(=O)N1CCC(CN(C2Cc3cc(C#N)ccc3N(Cc3cncn3C)C2)S(=O)(=O)c2cn(C)cn2)CC1 (configuration not stated) | 3.8 min |  |  |  |  |  |  |  |  |  |  |  | 

— ChEMBL document CHEMBL1142286, “2-Oxo-tetrahydro-1,8-naphthyridines as selective inhibitors of malarial protein farnesyltransferase and as anti-malarials” (Bioorg Med Chem Lett, 2008)
